According to ChEMBL document CHEMBL2434820, “Design, synthesis, and biological evaluation of novel 2-ethyl-5-phenylthiazole-4-carboxamide derivatives as protein tyrosine phosphatase 1B inhibitors with improved cellular efficacy” (Eur J Med Chem, 2013):

Key:
[1] = biological target: T1, Tyrosine-protein phosphatase non-receptor type 1 (Rattus norvegicus) (UniProt P20417); assay: Inhibition of PTP1B in rat L6 cells assessed as insulin-stimulated 2-deoxy-[3H]-deoxy-glucose uptake at 20 uM preincubated for 2 hrs followed by insulin challenge for 30 mins; type: cell-based
T1 sequence (whole entry): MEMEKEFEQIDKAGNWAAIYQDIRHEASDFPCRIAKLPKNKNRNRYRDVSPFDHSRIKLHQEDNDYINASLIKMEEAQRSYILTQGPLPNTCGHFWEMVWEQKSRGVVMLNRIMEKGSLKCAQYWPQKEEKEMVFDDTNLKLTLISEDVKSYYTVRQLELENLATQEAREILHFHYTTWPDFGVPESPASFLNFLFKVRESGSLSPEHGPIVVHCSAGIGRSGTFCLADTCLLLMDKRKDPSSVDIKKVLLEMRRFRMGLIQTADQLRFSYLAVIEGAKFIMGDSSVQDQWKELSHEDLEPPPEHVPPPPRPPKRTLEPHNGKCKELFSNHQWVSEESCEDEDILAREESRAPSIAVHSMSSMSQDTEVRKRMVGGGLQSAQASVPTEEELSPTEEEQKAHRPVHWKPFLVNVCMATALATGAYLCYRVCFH
Procedure, shortened: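 Differentiated L6 myotubes were serum-starved 2 h, treated with compound, then stimulated with 10 nM insulin for 30 min. Cells were washed in HEPES-buffered saline, pH 7.4, and incubated 15 min with 2-deoxy-[3H]-glucose. After ice-cold PBS washes they were lysed in 0.1% Triton X-100 and radioactivity was counted. Data are averages of at least three independent replicates.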

[2] = biological target: T2, Tyrosine-protein phosphatase non-receptor type 2 (Homo sapiens, UniProt P17706); assay: Inhibition of TCPTP (unknown origin)
T2 sequence (P17706 whole entry): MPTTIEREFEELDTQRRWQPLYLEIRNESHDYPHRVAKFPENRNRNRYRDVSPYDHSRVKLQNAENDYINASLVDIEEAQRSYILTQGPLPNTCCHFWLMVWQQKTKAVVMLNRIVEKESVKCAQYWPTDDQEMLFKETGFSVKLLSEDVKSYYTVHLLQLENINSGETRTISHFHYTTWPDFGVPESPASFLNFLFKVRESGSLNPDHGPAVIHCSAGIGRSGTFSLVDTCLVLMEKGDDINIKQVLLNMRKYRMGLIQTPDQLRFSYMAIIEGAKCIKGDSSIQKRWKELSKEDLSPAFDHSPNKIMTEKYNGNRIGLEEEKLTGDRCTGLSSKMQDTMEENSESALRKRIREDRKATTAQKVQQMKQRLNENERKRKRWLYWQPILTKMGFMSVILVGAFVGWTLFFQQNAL

[3] = biological target: Tyrosine-protein phosphatase non-receptor type 6 (Homo sapiens, UniProt P29350); assay: Inhibition of SHP-1 (unknown origin)
[4] = biological target: T3, Tyrosine-protein phosphatase non-receptor type 11 (Homo sapiens, UniProt Q06124); assay: Inhibition of SHP-2 (unknown origin)
T3 sequence (Q06124 whole entry): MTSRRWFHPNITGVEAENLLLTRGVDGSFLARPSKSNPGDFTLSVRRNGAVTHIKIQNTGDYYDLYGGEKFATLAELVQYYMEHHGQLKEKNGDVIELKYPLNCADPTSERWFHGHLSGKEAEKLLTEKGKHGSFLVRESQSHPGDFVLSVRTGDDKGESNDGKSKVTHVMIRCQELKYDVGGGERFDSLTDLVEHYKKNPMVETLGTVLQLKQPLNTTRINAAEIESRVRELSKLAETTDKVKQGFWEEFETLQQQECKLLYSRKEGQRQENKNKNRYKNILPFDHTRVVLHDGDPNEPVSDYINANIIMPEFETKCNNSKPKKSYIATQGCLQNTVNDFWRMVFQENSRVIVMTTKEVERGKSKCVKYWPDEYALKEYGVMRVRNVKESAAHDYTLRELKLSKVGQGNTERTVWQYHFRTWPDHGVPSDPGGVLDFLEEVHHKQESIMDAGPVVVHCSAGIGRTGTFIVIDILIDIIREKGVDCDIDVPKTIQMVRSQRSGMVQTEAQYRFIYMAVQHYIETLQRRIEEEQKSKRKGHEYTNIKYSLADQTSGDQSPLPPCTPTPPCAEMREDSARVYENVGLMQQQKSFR

Sequence of Tyrosine-protein phosphatase non-receptor type 6 (P29350 whole entry): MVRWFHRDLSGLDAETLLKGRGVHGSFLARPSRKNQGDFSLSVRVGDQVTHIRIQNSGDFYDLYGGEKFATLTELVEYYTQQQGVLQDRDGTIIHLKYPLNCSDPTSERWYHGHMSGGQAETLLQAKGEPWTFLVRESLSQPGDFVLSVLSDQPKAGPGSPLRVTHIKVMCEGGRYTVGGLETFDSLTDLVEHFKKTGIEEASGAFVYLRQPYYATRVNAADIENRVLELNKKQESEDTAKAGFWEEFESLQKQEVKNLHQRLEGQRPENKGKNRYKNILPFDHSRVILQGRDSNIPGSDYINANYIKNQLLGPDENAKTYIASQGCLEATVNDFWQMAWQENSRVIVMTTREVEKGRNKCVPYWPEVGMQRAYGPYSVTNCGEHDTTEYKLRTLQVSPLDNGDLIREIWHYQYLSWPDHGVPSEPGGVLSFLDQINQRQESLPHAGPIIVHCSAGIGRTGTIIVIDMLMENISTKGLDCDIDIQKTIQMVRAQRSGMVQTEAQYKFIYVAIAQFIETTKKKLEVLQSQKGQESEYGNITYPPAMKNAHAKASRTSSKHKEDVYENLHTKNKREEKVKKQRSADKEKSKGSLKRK

inhibition [1]: 86%
IC50 [2]: 1.42 µM
IC50 [3]: 12.6 µM
IC50 [4]: 9.89 µM
Structure (SMILES): O=C(CCc1c[nH]c2ccccc12)N[C@@H](Cc1ccc(OCc2ccccc2)cc1)c1nc(C(=O)Nc2cc(F)ccc2C(=O)O)c(-c2ccccc2)s1
